Measured values reported in PubChem BioAssay.
Active and inactive are the calls of the source.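 Rule for the calls, unless noted: active = fluorescence slope higher than the sample average by over 3 SD (cut at about -0.22 in these data, passing the limit was not always enough); inactive = the rest.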

Legend:
[1] = inhibitors of TNFa-induced NFkB p65 translocation, primary screen, imaging, HUVEC, MLSMR starter and 10KST1 sets (AID 438;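 active = inhibition above 20% together with a positive visual image hit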;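 note: compound added about 3h40 before a 20 min TNFalpha stimulation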;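 for inhibition: signal is the nuclear over cytoplasmic p65 intensity ratio per well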); conditions: HUVEC TNFa-induced p65 nuclear translocation; cell count: measured here: nuclei count (cytotoxicity indicator), at 2.08 µM; inhibition: at 2 µM, stronger effect = higher value, 0% TNFa-plus-vehicle, 100% no-TNFa wells
[2] = endothelial E-selectin expression blockers – imaging, HUVEC, immunofluorescence, MLSMR starter and 10KST1 sets, primary screen (AID 487;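 active = visually confirmed hit in the image check and inhibition above 20%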;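 for inhibition: signal is fraction of cell area covered by stained E-selectin grains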;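 for nuclei count: 100% = median nuclei count of all wells on the same plate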); conditions: HUVEC TNFalpha-induced E-selectin immunofluorescence imaging, at 2 µM; inhibition: stronger effect = higher value; nuclei count: measured here: cell number, toxicity
[3] = Primary imaging screen for DUSP6 inhibitors that restore phospho-Erk in transfected HeLa cells, chemical complementation (AID 609;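 active = compounds giving at least 50% inhibition in the cell-based MKP-3 phosphatase rescue imaging test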;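 for inhibition: phospho-Erk level distribution per well compared with pooled transfected vehicle control wells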); conditions: HeLa MKP-3 transfected, phospho-Erk imaging KS statistic, at 10 µM, cells stimulated with TPA for 15 min
[4] = biological target: Dual specificity protein phosphatase 6 (Homo sapiens) (UniProt Q16828); assay: as above; conditions: HeLa MKP-3 transfected, phospho-Erk imaging KS statistic; at 10 µM; stronger effect = higher value; cells stimulated with TPA for 15 min
[5] = biological target: Voltage-gated potassium channel subunit beta-2 (Rattus norvegicus) (UniProt P62483); assay: inhibitors of rat Kvbeta2 reductase activity – biochemical, NADPH fluorescence, primary screen (AID 622); conditions: recombinant KvBeta, 4-cyanobenzaldehyde reduction, at 10 µM, stronger effect = higher value;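 note: slope of raw intensity against log time taken from 70 to 1610 s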
[6] = biological target: Voltage-gated potassium channel subunit beta-2 (Rattus norvegicus) (UniProt P62483); assay: enhancers of rat Kvbeta2 NADPH turnover – biochemical, NADPH fluorescence, primary screen (AID 623;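 active = NADPH fluorescence slope more negative than the mean of all samples by about 3 SD, 99.7% confidence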;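 note: fluorescence intensity change per second fitted from 20 to 320 s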); conditions: Recombinant KvBeta, NADPH fluorescence decrease slope, 10 min; at 10 µM; stronger effect = lower value
[7] = biological target: Alpha-2C adrenergic receptor (Homo sapiens) (UniProt P18825); assay: compounds altering alpha2C-coupled GIRK flux – cell-based, HEK293 alpha2C/GIRK1/2, thallium flux, primary screen (AID 624;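 active = fluorescence slope after compound addition differing from the mean of all screened samples at 99.7% confidence, in either direction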;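 note: slope of fluorescence ratio to pre-addition baseline per second over 15 to 24 s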); conditions: thallium flux BTC fluorescence, at 10 µM, actives lie on both sides
[8] = inhibitors of larval lipid processing in zebrafish, primary screen, whole organism, PED6 fluorescence, gall bladder and intestine (AID 686;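 active = a full or partial loss of lipid-probe fluorescence in the fish gall bladder, intestine or both, judged by eye; inactive = no fluorescence loss, or compound toxic to the fish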;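 note: larvae 5 to 7 days old with five fish per well; signal comes from phospholipase A2 cleavage of quenched PED6 carried via bile; overnight exposure to compound and PED6 before scoring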); conditions: Zebrafish larvae PED6 lipid processing, fluorescence scoring; screened at 20 µM (by protocol)
Method in brief: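 Doses: 20 µM single dose. Test system: live zebrafish larvae aged 5-7 days, whole organism. Quantity: five larvae per well. Measured by: By-eye fluorescence microscopy. Reagent: ingested quenched lipid PED6 at 100 nM. Read-out: visual per-well fluorescence inhibition score. Times: overnight exposure of larvae to compound plus PED6.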

[9] = loss of swimming-algae plug formation – whole organism, Chlamydomonas reinhardtii, WT vs cilia-less mutant, absorbance, 96-well, primary screen (AID 463189;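 active = inhibition at or above 50% relative to wild type and mutant plate controls; inactive = inhibition below 50%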;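 note: 0% = wild type cc124 cells in DMSO and 100% = ciliumless bld1 mutant cells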); conditions: Chlamydomonas reinhardtii gravitaxis, OD600 absorbance, 2 days; at 10 µM; stronger effect = higher value
[10] = measured here: cell density z-score
[11] = measured here: nuclear c-Myc green intensity z-score
[12] = measured here: nuclear pErk red intensity z-score, stronger effect = higher value

Chain of Dual specificity protein phosphatase 6 (Homo sapiens) (Q16828 whole entry, looked up): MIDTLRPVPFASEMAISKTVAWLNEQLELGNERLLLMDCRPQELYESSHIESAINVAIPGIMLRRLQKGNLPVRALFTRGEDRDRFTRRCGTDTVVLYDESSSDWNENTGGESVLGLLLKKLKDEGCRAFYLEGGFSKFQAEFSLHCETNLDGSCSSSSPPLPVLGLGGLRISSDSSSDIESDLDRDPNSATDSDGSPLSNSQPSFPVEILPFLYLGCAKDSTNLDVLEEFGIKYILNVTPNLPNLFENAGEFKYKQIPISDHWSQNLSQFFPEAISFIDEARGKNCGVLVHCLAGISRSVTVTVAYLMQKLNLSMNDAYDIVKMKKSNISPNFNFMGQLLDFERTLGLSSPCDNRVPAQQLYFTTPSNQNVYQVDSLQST
Chain of Voltage-gated potassium channel subunit beta-2 (Rattus norvegicus) (P62483 whole entry, looked up): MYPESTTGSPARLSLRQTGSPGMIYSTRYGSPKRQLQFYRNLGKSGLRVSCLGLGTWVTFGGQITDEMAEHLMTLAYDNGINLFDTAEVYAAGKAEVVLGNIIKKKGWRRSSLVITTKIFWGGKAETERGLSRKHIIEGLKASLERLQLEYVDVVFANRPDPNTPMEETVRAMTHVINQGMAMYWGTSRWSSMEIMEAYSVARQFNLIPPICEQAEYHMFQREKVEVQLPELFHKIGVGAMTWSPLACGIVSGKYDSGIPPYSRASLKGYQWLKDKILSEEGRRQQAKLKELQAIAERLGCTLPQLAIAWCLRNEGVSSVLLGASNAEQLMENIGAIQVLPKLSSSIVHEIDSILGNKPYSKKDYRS
Chain of Alpha-2C adrenergic receptor (Homo sapiens) (P18825 whole entry, looked up): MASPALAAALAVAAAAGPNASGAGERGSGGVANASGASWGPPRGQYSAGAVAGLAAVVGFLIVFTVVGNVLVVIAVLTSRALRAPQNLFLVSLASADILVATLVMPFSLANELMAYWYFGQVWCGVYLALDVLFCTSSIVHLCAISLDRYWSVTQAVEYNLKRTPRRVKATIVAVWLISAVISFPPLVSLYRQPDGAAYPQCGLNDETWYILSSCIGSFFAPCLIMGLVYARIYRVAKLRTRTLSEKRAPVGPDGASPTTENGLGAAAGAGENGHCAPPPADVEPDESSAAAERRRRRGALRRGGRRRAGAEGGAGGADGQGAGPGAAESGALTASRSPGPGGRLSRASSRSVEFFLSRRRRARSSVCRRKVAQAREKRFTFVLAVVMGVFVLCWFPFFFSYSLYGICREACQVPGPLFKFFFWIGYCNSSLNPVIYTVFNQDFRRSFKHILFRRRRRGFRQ

Compound | cell count [1] | inhibition [1] | inhibition [2] | nuclei count [2] [%] | z-score [3, 10] | z-score [3, 11] | z-score [3, 12] | inhibition [4] | fluorescence slope [5] | NADPH fluorescence slope [6] | slope [7] | outcome [8] | inhibition [9]
CCOc1ccc(C2=Nn3c(nnc3-c3ccccn3)SC2)cc1 | 493 | 1.1% (inactive) | -197% (inactive) | 107 | 1.13 | -0.317 | 0.587 | -13.3% (inactive) | -0.467 (inactive) | -3.6e-05 (inactive) | 0.00617 (inactive) | inactive | 0.114% (inactive)
CC(=O)c1ccc(O)c(CO)c1 | 639 | -20.9% (inactive) | -32.3% (inactive) | 101 | -0.0166 | 0.525 | -0.493 | 4.37% (inactive) | -0.463 (inactive) | -1.1e-05 (inactive) | 0.00706 (inactive) | inactive | -12.4% (inactive)
CN(C)S(=O)(=O)Nc1ccc(NS(=O)(=O)N(C)C)c(S(=O)(=O)c2ccccc2)c1 | 341 | -11.9% (inactive) | -131% (inactive) | 99.4 | -0.765 | 0.48 | -2.08 | 7.73% (inactive) | -0.495 (inactive) | -0.000114 (inactive) | 0.00381 (inactive) | inactive | -7.02% (inactive)
CCOC(=O)C1Cc2c([nH]c3ccccc23)C(C)N1 (stereo not drawn) | 640 | -12.2% (inactive) | -61.9% (inactive) | 176 | -0.293 | -0.384 | -0.135 | -18.6% (inactive) | -0.422 (inactive) | -5.9e-05 (inactive) | 0.00514 (inactive) | inactive | -12.3% (inactive)
CCCCOc1ccc(C(=O)OC2CC(C)N(C)CC2C)cc1 (stereo not drawn) | 358 | -21.6% (inactive) | -186% (inactive) | 155 | -0.354 | -1.1 | -0.696 | -14% (inactive) | -0.46 (inactive) | -0.000115 (inactive) | 0.00554 (inactive) | inactive | 144% (active)
Cn1c2c(c(=O)n(C)c1=O)C(NC(=O)c1cccs1)(C(F)(F)F)C(=O)N2 (stereo not drawn) | 497 | 3.5% (inactive) | -80.8% (inactive) | 147 | 1.78 | -0.706 | -0.81 | 8.76% (inactive) | -0.537 (inactive) | -9.1e-06 (inactive) | 0.00621 (inactive) | inactive | 24.7% (inactive)
Cc1ccc2[nH]c3c(c2c1)CN(C(=O)CN1CCCc2ccccc21)CC3 | 557 | -8.1% (inactive) | -104% (inactive) | 142 | -0.606 | -1.61 | -0.633 | 2.92% (inactive) | -0.439 (inactive) | -7.1e-05 (inactive) | 0.00496 (inactive) | active; weak signal in gallbladder and intestine | 15.5% (inactive)
Cc1ccc(N2C(=O)[C@@H]3[C@H](C2=O)C2CCCN2[C@@H]3C(=O)c2ccccc2)cc1 (stereo partly drawn) | 329 | -6.6% (inactive) | -25.8% (inactive) | 146 | 1.29 | -0.857 | 1.07 | -8.59% (inactive) | -0.42 (inactive) | -0.000146 (inactive) | 0.00854 (inactive) | inactive | 0.279% (inactive)
CCOc1ccc2c(C)nc(NC3=NC(C)(C)C=C(C)N3)nc2c1 | 641 | -3.1% (inactive) | 46.4% (inactive) | 158 | -1.28 | 1.6 | 1.26 | -9.66% (inactive) | -0.373 (inactive) | -4.2e-05 (inactive) | 0.00624 (inactive) | inactive | 19.3% (inactive)
COc1ccccc1C1/C(=C(/O)c2ccc(C)cc2)C(=O)C(=O)N1Cc1ccco1 (stereo not drawn) | 550 | 9.2% (inactive) | 6.3% (inactive) | 101 | 0.623 | 0.192 | -1.11 | -11.5% (inactive) | -0.552 (inactive) | -6.1e-05 (inactive) | 0.00643 (inactive) | inactive | -13.2% (inactive)
CCOC(=O)C1=C(CSc2nc3c(cc2C#N)CCC3)OC(N)=C(C#N)C1c1ccccc1 (stereo not drawn) | 514 | -16.1% (inactive) | -90.1% (inactive) | 118 | -0.196 | 0.0665 | -0.283 | -0.674% (inactive) | -0.426 (inactive) | 5.2e-06 (inactive) | 0.00558 (inactive) | inactive | 5.98% (inactive)
CCCC(=O)Nc1sc2c(c1C#N)CCCC2 | 385 | 7.8% (inactive) | -83.9% (inactive) | 110 | -0.165 | 0.756 | -2.32 | 3.56% (inactive) | -0.445 (inactive) | -0.000372 (inactive) | 0.00647 (inactive) | inactive | -10.7% (inactive)
CCOC(=O)c1[nH]c2cc3c(cc2c1NC(=O)CN1CCCCC1C)OCO3 (stereo not drawn) | 588 | -1.8% (inactive) | 46.2% (inactive) | 167 | 0.894 | -1.11 | -0.403 | -10.5% (inactive) | -0.229 (inactive) | -2e-05 (inactive) | 0.00474 (inactive) | inactive | -2.82% (inactive)
CCC1(C)Cc2c(sc3c2c(=O)n(C)c2nnc(SCc4ccc5c(c4)OCO5)n32)CO1 (stereo not drawn) | 497 | -11% (inactive) | 34% (inactive) | 98.6 | 1.16 | 0.737 | -1.44 | 22.3% (inactive) | -0.418 (inactive) | 9.4e-07 (inactive) | 0.00552 (inactive) | inactive | 46.1% (inactive)
c1coc(-c2nnc3sc(C4CCCCC4)nn23)c1 | 653 | -0.1% (inactive) | -85.2% (inactive) | 170 | -0.617 | -0.759 | -0.627 | 1.12% (inactive) | -0.451 (inactive) | -0.000143 (inactive) | 0.00424 (inactive) | inactive | 77.6% (active)
O=C(NCc1ccco1)c1cnn2c1NC(c1ccccc1)CC2C(F)(F)F (stereo not drawn) | 479 | -5.5% (inactive) | -25.8% (inactive) | 107 | -0.862 | 0.861 | -0.0535 | -2.07% (inactive) | -0.53 (inactive) | -4e-05 (inactive) | 0.0056 (inactive) | inactive | -7.85% (inactive)
COc1cccc(-c2nc(N3CCN(Cc4ccccc4)CC3)c3ccccc3n2)c1O | 578 | -4.5% (inactive) | 7% (inactive) | 126 | -0.018 | 0.0703 | 0.663 | 3.5% (inactive) | -0.272 (inactive) | 8.6e-06 (inactive) | 0.0051 (inactive) | inactive | 8.35% (inactive)
CCCCCCC(=O)N1CCN(c2cc3c(cc2F)c(=O)c(C(=O)O)cn3CC)CC1 | 402 | 6% (inactive) | -166% (inactive) | 224 | -1.36 | 0.0882 | 0.161 | 6.04% (inactive) | -0.0683 (inactive) | -1.7e-05 (inactive) | 0.0054 (inactive) | inactive | 4.18% (inactive)
CSc1nc(C)cc(OCCNS(=O)(=O)c2cc(C)ccc2C)n1 | 384 | -16% (inactive) | -21.6% (inactive) | 141 | 0.846 | -0.567 | -1.02 | 12.3% (inactive) | -0.414 (inactive) | -8.3e-05 (inactive) | 0.00593 (inactive) | inactive | 117% (active)
OC1CN=C2Sc3ccccc3N2C1 (stereo not drawn) | 530 | 13.2% (inactive) | -227% (inactive) | 188 | -0.279 | 0.975 | 0.81 | -7.28% (inactive) | -0.378 (inactive) | -1.8e-05 (inactive) | 0.00473 (inactive) | inactive | -4.68% (inactive)
CC(=O)NC1(C(F)(F)F)C(=O)Nc2c1c(=O)n(C)c(=O)n2C (stereo not drawn) | 480 | -4.5% (inactive) | -139% (inactive) | 144 | 0.582 | -0.0109 | -0.0908 | 1.6e-07% (inactive) | -0.529 (inactive) | -4.1e-05 (inactive) | 0.00477 (inactive) | inactive | 2.3% (inactive)
CCOP(=O)(c1ccccc1)c1nc(-c2ccc(F)cc2)oc1N1CCCCC1 (stereo not drawn) | 658 | 1.8% (inactive) | -100% (inactive) | 136 | 0.739 | -0.227 | 1.53 | 4.25% (inactive) | -0.529 (inactive) | -0.000105 (inactive) | 0.00389 (inactive) | inactive | 2.55% (inactive)
CCOC(=O)c1c(C)[nH]sc1=S | 569 | -2.6% (inactive) | 42.2% (inactive) | 95.8 | -1.01 | 0.222 | 0.907 | 9.82% (inactive) | -0.335 (inactive) | -1.2e-06 (inactive) | 0.00974 (inactive) | inactive | 30.1% (inactive)
CC(=O)C1=C(O)C(=O)N(c2cccc(C(=O)O)c2)C1c1ccc(F)cc1 (stereo not drawn) | 580 | -13% (inactive) | -65.7% (inactive) | 160 | -0.487 | -0.742 | 1.35 | -6.06% (inactive) | -0.509 (inactive) | -3.9e-05 (inactive) | 0.00665 (inactive) | inactive | -5.48% (inactive)
CCOC(=O)C1=C(C)N=C2SC(C)C(=O)N2C1c1ccc(OC(C)=O)c(OC)c1 (stereo not drawn) | 364 | -4% (inactive) | -11.8% (inactive) | 184 | 0.885 | -1.84 | 1.33 | -4.59% (inactive) | -0.413 (inactive) | -0.000136 (inactive) | 0.00549 (inactive) | inactive | 21.6% (inactive)
COC(=O)CN(c1nc(C)cc(OC)n1)S(=O)(=O)c1ccccc1 | 568 | -3.9% (inactive) | -82.4% (inactive) | 122 | -1.67 | 0.823 | -0.13 | 3.56% (inactive) | -0.391 (inactive) | -2.2e-05 (inactive) | 0.00529 (inactive) | inactive | -16.2% (inactive)
